An excerpt weighted towards active compounds, which were near 1.5% of everything screened.
HNF4A DNA FP – change in binding of human HNF4A to DNA, primary screen, biochemical, fluorescence polarization, FITC-DNA. Hepatocyte nuclear factor 4-alpha (Homo sapiens), P41235. 360,000 compounds, 0.3% hits. AID 1224865, 2016. activity change, % at 10 µM. 1 h; in the data active means activity change above about 30%, passing the limit was not always enough
CSN inh – inhibitors of CSN-mediated cullin deneddylation, primary screen, biochemical, fluorescence polarization, uHTS. COP9 signalosome complex subunit 5 (Homo sapiens), Q92905. Purified CSN, SCF-Nedd8-OG deneddylation. inhibition, % at 12.5 µM. 360,000 compounds, 0.38% hits. AID 651999, 2013;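 active means pattern-corrected inhibition above about 35%, with an unprinted fluorescence ratio check between 0.5 and 1.5, limit read from the data, passing the limit was not always enough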;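 further: 0% = enzyme with substrate and 100% = substrate without enzyme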
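Test system: Human Csn5 produced in HEK293T cells | Compound: 12.5 µM single point | Times: 90 min, room temperature | Signal: Fluorescence polarization readout | Read-out basis: % inhibition of substrate cleavage by Csn5 | Controls: no-enzyme wells high, enzyme-with-substrate wells low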
Rpn11 inh – Rpn11 (PSMD14) deubiquitinase inhibitors, primary screen, biochemical, fluorescence polarization, uHTS | 360,000 compounds, 0.59% hits | human 26S proteasome, Ub4-pepOG fluorescence polarization; 20S core pre-blocked with epoxomicin | calls only at 20 µM;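 active means inhibition at 20 µM, scaled to each plate's controls, above about 33%, limit read from the data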
Target sequence (O00487 whole entry, looked up): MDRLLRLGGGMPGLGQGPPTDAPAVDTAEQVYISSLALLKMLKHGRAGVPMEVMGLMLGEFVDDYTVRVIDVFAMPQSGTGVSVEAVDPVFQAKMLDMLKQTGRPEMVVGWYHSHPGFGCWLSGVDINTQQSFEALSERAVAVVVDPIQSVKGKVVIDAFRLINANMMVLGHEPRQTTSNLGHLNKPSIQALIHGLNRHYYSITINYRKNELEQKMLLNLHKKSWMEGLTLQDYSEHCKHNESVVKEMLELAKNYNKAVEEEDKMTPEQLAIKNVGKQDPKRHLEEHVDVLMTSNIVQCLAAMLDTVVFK
TPT1 inhibitor – Candida albicans TPT1 enzyme inhibitors, primary screen, biochemical, fluorescence polarization; recombinant caTPT1, FP RNA substrate dephosphorylation; inhibition, % at 5 µM; 300,000 compounds, 0.81% hits;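 active means inhibition above the mean of all tested compounds plus 3 SD, set per screening campaign, cut at about 24% in these data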;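 further: plate controls were DMSO alone for no effect and ferristatin control at 100 nM for full effect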
Rpn11 inh conf – Rpn11 (PSMD14) deubiquitinase inhibitors, confirmation, biochemical, fluorescence polarization, single concentration | shares compounds with Rpn11 inh | purified human 26S proteasome, Ub4-pepOG fluorescence polarization; proteasome pretreated with epoxomicin | inhibition, % at 20 µM | 1,900 compounds, 29% hits
MMP-2 counter-1 – MMP-2 enzyme inhibition, confirmation, counter-screen for RPN11 inhibitor project, biochemical, fluorescence, single concentration; inhibition, % at 20 µM; 1,900 compounds, 4% hits; recombinant MMP-2, FRET peptide cleavage fluorescence; shares compounds with Rpn11 inh;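 further: human MMP-2 activated beforehand with APMA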
Thrombin inh – bovine thrombin protease inhibition, confirmation, counter-screen for Rpn11 inhibitor project, biochemical, fluorescence polarization, single concentration | shares compounds with Rpn11 inh | bovine thrombin cleavage of Ub4-pepOG | inhibition, % at 20 µM | 1,900 compounds, 13% hits;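 active means mean inhibition at least 40% at 20 µM, or signal 3 deviations below plate average, so some actives read negative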;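 further: plate controls were thrombin with DMSO for no effect and buffer wells lacking thrombin for full effect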
CSN5 deneddyl – Csn5 deneddylation inhibitors, confirmation, biochemical, fluorescence polarization, single concentration, SCF-Nedd8OG substrate; shares compounds with CSN inh; Csn5 deneddylation of SCF-Nedd8OG, 90 min; inhibition, % at 16.6 µM; 540 compounds, 62% hits; AID 720654, 2013; in the data active means inhibition above about 50%;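 further: 0% = DMSO with enzyme and 100% = no enzyme wells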
MMP-2 counter-2 – MMP-2 protease inhibition counter-screen, confirmation, counter-screen for CSN deneddylation inhibitor project, biochemical, fluorescence, single concentration | shares compounds with CSN inh | recombinant MMP-2, FRET substrate fluorescence, 60 min | inhibition, % at 16.6 µM | 540 compounds, 33% hits;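 active means corrected plate-normalized z-score of 5 or more, or -5 or less, or inhibition of 15% or more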;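 further: plate controls were DMSO wells with enzyme for no effect and buffer wells lacking MMP-2 for full effect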
Thrombin counter – counter-screen for CSN deneddylation inhibitors: bovine thrombin inhibition; shares compounds with CSN inh; bovine thrombin cleavage of Ub4-pepOG, fluorescence polarization; inhibition, % at 16.6 µM; 540 compounds, 49% hits; AID 720656;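 active means inhibition at or above a set limit, with a fluorescence interference ratio between 0.5 and a set maximum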
* = called active by the depositor; i = inactive; . = not tested or not shown; + = active, no number; ! = not active in a repeat. Unless noted, no stated cut-off is given here; in the data, active means inhibition above about 40%; inactive means the rest.

SMILES | HNF4A DNA FP | CSN inh | Rpn11 inh | TPT1 inhibitor | Rpn11 inh conf | MMP-2 counter-1 | Thrombin inh | CSN5 deneddyl | MMP-2 counter-2 | Thrombin counter
Cn1c(SCC(=O)NCC2CCCO2)ncc(C(=O)Nc2ccc(F)cc2)c1=O (centres undefined) | 3.8 | 1.6 | i | 3.6 | . | . | . | . | . | .
Cc1c2cnn(CC(=O)Nc3c(F)c(F)cc(F)c3F)c(=O)c2c(C)n1Cc1ccccc1F | -52.6 | 62.1* | + | 1.6 | 133.9* | 24.5 | 22.4 | 2.3 | 7.1 | 13.3
COc1ccc(C(=O)NCCc2ccccn2)cc1S(=O)(=O)Nc1ccc(Br)cc1 | 4.0 | -2.2 | i | . | . | . | . | . | . | .
CCN1CCN(Cc2ccc(NC(=O)c3cc(NC(=O)c4cncc(-c5ccc(C#N)cc5)c4)cc(OC)c3)cc2C(F)(F)F)CC1 | 44.8*! | 138.0*! | + | -0.3 | 55.9* | -43.5 | 60.1* | -73.7 | 16.6* | 5.4
O=C(Nc1ccc(C2=NCCN2)cc1)c1ccc(C(=O)Nc2ccc(C3=NCCN3)cc2)c([N+](=O)[O-])c1 | 76.0 | 117.2* | + | -1.4 | 35.2 | 61.3* | -21.3 | -39.9 | 86.2* | -0.7
Cn1c(N)c(C(=O)COC(=O)c2cc(C3CC3)nc3ccccc23)c(=O)n(Cc2ccccc2)c1=O | 19.6 | 1.7 | + | 16.5 | 28.9 | -14.6 | 6.3 | . | . | .
Cc1cc(F)ccc1NS(=O)(=O)c1cccc2nsnc12 | 2.7 | 2.7 | i | -2.8 | . | . | . | . | . | .
CC1(C)Cc2c(sc(NC(=O)COc3cccc4ccccc34)c2C#N)C(C)(C)N1 | 213.7* | 101.4* | + | 3.3 | 32.9 | -111.7 | 0.9 | -27.6 | -8.8 | -5.9
O=C(N/N=C/c1ccccn1)c1cc(-c2ccc3ccccc3c2)n[nH]1 | 0.1 | 40.9* | + | 0.3 | 84.9* | -7.2 | 57.5* | . | 20.0* | 17.4*
Cc1ccc(NC(=O)COC(=O)c2ccc(NC(=O)CC#N)cc2)cc1S(=O)(=O)N1CCOCC1 | 2.8 | 1.8 | i | . | . | . | . | . | . | .
O=C(N/N=C/c1ccc([N+](=O)[O-])o1)c1cc2ccccc2o1 | -3.9 | 16.3 | i | 0.8 | . | . | . | . | . | .
C(=C\c1ccccc1)/CN1CCN(C(c2nnnn2C2CCCC2)C2CC2)CC1 (centres undefined) | 0.2 | -0.7 | i | . | . | . | . | . | . | .
CC(C)COC(=O)n1c(SCC(N)=O)nc2ccccc21 | -1.0 | 3.0 | i | -1.6 | . | . | . | . | . | .
O=C(/C=C\c1ccc(-c2ccccc2)o1)c1ccccc1 | 0.8 | -1.1 | i | 14.3 | . | . | . | . | . | .
N#Cc1c(-c2ccc(F)cc2)cc(-c2cccnc2)nc1N | 4.2 | 3.2 | i | 5.9 | . | . | . | . | . | .
O=C(/C=C/c1ccco1)Nc1cccc(C(=O)Nc2ccccc2C(=O)O)c1 | -32.5 | 42.0* | + | 5.3 | 57.0* | -13.8 | 30.7 | 54.2* | 6.0 | 12.5
COc1ccc(-n2c(=O)/c(=C\c3cccs3)s/c2=C(/C#N)C(=O)NCCN2CCOCC2)cc1 | 4.0 | 27.2 | + | 21.8 | 38.3 | 14.8 | 43.7* | . | . | .

Screens: PubChem BioAssay, several laboratories
